Reference: ChEMBL document CHEMBL3102739, “Synthesis and antiproliferative activity of conformationally restricted 1,2,3-triazole analogues of combretastatins in the sea urchin embryo model and against human cancer cell lines” (Bioorg Med Chem, 2014)
Active and inactive are the calls of the source. The calls are words filed in the database; no cut-off is given here.

How the values were obtained:
[1] = Cytotoxicity against human Jurkat/A4 cells assessed as cell death at 1 uM after 48 hrs by trypan blue exclusion assay relative to control; format: functional
How it was run: (§1)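 Compound added to exponentially growing Jurkat or Jurkat/A4 cells in RPMI-1640 with 10% FCS at 37 °C. Viable cells counted directly by trypan blue exclusion after 48 h. EC50 taken by linear interpolation of survival data. Mean±SD from three independent experiments.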

Jurkat [2] = assay: Cytotoxicity against human Jurkat cells assessed as cell viability after 48 hrs by trypan blue exclusion assay; format: functional, cell-based; how it was run: as §1
[3] = Induction of apoptosis in human Jurkat/A4 cells assessed as active caspase 3 expression at 150 nM after 48 hrs by FITC-conjugated flow cytometric analysis (reference value: 1.1%); format: functional
How it was run: (§2)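 Jurkat or Jurkat/A4 cells treated, then permeabilized per the manufacturer's protocol and stained with FITC-conjugated monoclonal antibody to active caspase-3. Percentage of positive cells (M1 gate) measured by flow cytometry. Untreated cells served as controls.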

[4] = Induction of apoptosis in human Jurkat/A4 cells assessed as active caspase 3 expression at 150 nM after 24 hrs by FITC-conjugated flow cytometric analysis (reference value: 1.1%); format: functional; how it was run: as §2
Jurkat [5] = assay: Induction of apoptosis in human Jurkat cells assessed as active caspase 3 expression at 15 nM after 48 hrs by FITC-conjugated flow cytometric analysis (reference value: 3.3%); format: functional; how it was run: as §2
Jurkat [6] = assay: Induction of apoptosis in human Jurkat cells assessed as active caspase 3 expression at 15 nM after 24 hrs by FITC-conjugated flow cytometric analysis (reference value: 3.3%); format: functional; how it was run: as §2
Jurkat [7] = assay: Induction of apoptosis in human Jurkat cells assessed as active caspase 3 expression at 15 nM by FITC-conjugated flow cytometric analysis; format: functional, cell-based; conditions: TDE = time-dependent effect; how it was run: as §2
Jurkat/A4 [8] = assay: Induction of apoptosis in human Jurkat/A4 cells assessed as Bcl-2 expression at 150 nM after 24 to 48 hrs Western blotting analysis; format: functional, cell-based
How it was run: (§3)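 Treatment 24 or 48 h (Jurkat 15 nM, Jurkat/A4 150 nM for CA4P). Cells washed in ice-cold PBS and lysed 30 min at 4 °C in 20 mM Tris-HCl pH 7.4, 1% Triton X-100, 150 mM NaCl with protease inhibitors. Equal protein run on 12% SDS-PAGE and blotted to PVDF. Probed with monoclonal antibodies to caspase-9, caspase-2, Bcl-2 or XIAP for 2 h at room temperature, then HRP anti-mouse and ECL. β-actin used as loading control.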

Jurkat [9] = assay: Induction of apoptosis in human Jurkat cells assessed as Bcl-2 expression at 15 nM after 24 to 48 hrs Western blotting analysis; format: functional, cell-based; how it was run: as §3
Jurkat/A4 [10] = assay: Induction of apoptosis in human Jurkat/A4 cells assessed as reduction of XIAP expression at 150 nM after 24 hrs Western blotting analysis; format: functional, cell-based; how it was run: as §3
Jurkat [11] = assay: Induction of apoptosis in human Jurkat cells assessed as reduction of XIAP expression at 15 nM after 24 hrs Western blotting analysis; format: functional, cell-based; how it was run: as §3
Jurkat/A4 [12] = assay: Induction of apoptosis in human Jurkat/A4 cells assessed as caspase 2 activation at 150 nM after 24 to 48 hrs by Western blotting analysis; format: functional, cell-based; how it was run: as §3
Jurkat/A4 [13] = assay: Induction of apoptosis in human Jurkat/A4 cells assessed as caspase 9 activation at 150 nM after 24 to 48 hrs by Western blotting analysis; format: functional, cell-based; how it was run: as §3
Jurkat [14] = assay: Induction of apoptosis in human Jurkat cells assessed as caspase 2 activation at 15 nM after 24 to 48 hrs by Western blotting analysis; format: functional, cell-based; how it was run: as §3
Jurkat [15] = assay: Induction of apoptosis in human Jurkat cells assessed as caspase 9 activation at 15 nM after 48 hrs by Western blotting analysis; format: functional, cell-based; how it was run: as §3
[16] = Cell cycle arrest in human Jurkat/A4 cells assessed as accumulation at sub-G1 phase at 150 nM after 48 hrs by propidium iodide staining-based flow cytometric analysis (reference value: 17.1%); format: functional
Jurkat/A4 [17] = assay: Induction of apoptosis in human Jurkat/A4 cells assessed as micronuclei formation after 48 hrs by May-Grunwald-Giemsa staining-based microscopic analysis; format: functional, cell-based
How it was run: (§4)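 Jurkat or Jurkat/A4 cells treated 48 h, with untreated cells as control. Cells cytospun, stained by May–Grünwald–Giemsa and examined by light microscopy with a 100× objective for micronuclei, membrane-enclosed fragments with unequally segregated chromosomes, and condensed nuclei.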

Jurkat/A4 [18] = assay: Induction of apoptosis in human Jurkat/A4 cells assessed as small cell fragments with unequally segregated chromosomes enclosed by cell membrane after 48 hrs by May-Grunwald-Giemsa staining-based microscopic analysis; format: functional; how it was run: as §4
Jurkat [19] = assay: Induction of apoptosis in human Jurkat cells assessed as small cell fragments with unequally segregated chromosomes enclosed by cell membrane after 48 hrs by May-Grunwald-Giemsa staining-based microscopic analysis; format: functional; how it was run: as §4
Jurkat [20] = assay: Induction of apoptosis in human Jurkat cells assessed as micronuclei formation after 48 hrs by May-Grunwald-Giemsa staining-based microscopic analysis; format: functional, cell-based; how it was run: as §4
Jurkat [21] = assay: Cell cycle arrest in human Jurkat cells assessed as accumulation at sub-G1 phase at 15 nM after 48 hrs by propidium iodide staining-based flow cytometric analysis (reference value: 12.2%); format: functional
[22] = Cell cycle arrest in human Jurkat/A4 cells assessed as decrease in accumulation at G0/G1 phase at 150 nM after 24 hrs by propidium iodide staining-based flow cytometric analysis; format: functional
[23] = Cell cycle arrest in human Jurkat/A4 cells assessed as increase in accumulation at G2/M phase at 150 nM after 24 hrs by propidium iodide staining-based flow cytometric analysis; format: functional
Jurkat [24] = assay: Cell cycle arrest in human Jurkat cells assessed as decrease in accumulation at G0/G1 phase at 15 nM after 24 hrs by propidium iodide staining-based flow cytometric analysis; format: functional
Jurkat [25] = assay: Cell cycle arrest in human Jurkat cells assessed as increase in accumulation at G2/M phase at 15 nM after 24 hrs by propidium iodide staining-based flow cytometric analysis; format: functional

Which Activity [1] does the source give for `COc1ccc(/C=C\c2cc(OC)c(OC)c(OC)c2)cc1OP(=O)([O-])[O-].[Na+].[Na+]` [FOSBRETABULIN DISODIUM] here?
Its Activity is <20%.

And the EC50 (Jurkat [2])?
Its EC50 is 15 nM.

And the Activity [3]?
The Activity was 1.6%.

What about the Activity [4] of the same compound?
Its Activity is 2.2%.

What about the Activity (Jurkat [5]) of the same compound?
The Activity was 31.6%.

What about the Activity (Jurkat [6]) of the same compound?
Its Activity is 15%.

And the Activity (Jurkat [7])?
Its Activity is “tde”.

What about the Activity (Jurkat/A4 [8]) of the same compound?
The Activity was “inactive”.

And the Activity (Jurkat [9])?
The Activity was “inactive”.

And the Activity (Jurkat/A4 [10])?
The Activity was “inactive”.

What about the Activity (Jurkat [11]) of the same compound?
Its Activity is “Active”.

And the Activity (Jurkat/A4 [12])?
The Activity was “inactive”.

And the Activity (Jurkat/A4 [13])?
The Activity was “inactive”.

What about the Activity (Jurkat [14]) of the same compound?
Its Activity is “Active”.

What about the Activity (Jurkat [15]) of the same compound?
Its Activity is “Active”.

What about the Activity [16] of the same compound?
The Activity was 24.3%.

What about the Activity (Jurkat/A4 [17]) of the same compound?
The Activity was “Active”.

What about the Activity (Jurkat/A4 [18]) of the same compound?
The Activity was “Active”.

And the Activity (Jurkat [19])?
The Activity was “Active”.

And the Activity (Jurkat [20])?
The Activity was “Active”.

What about the Activity (Jurkat [21]) of the same compound?
Its Activity is 39.5%.

What about the Activity [22] of the same compound?
Its Activity is “Active”.

And the Activity [23]?
Its Activity is “Active”.

And the Activity (Jurkat [24])?
Its Activity is “Active”.

And the Activity (Jurkat [25])?
Its Activity is “Active”.
